Test results published in ChEMBL document CHEMBL1123041, “Synthesis of new bis(aminoethanethiol) (BAT) derivatives: possible ligands for 99mTc brain imaging agents” (J Med Chem, 1985).

Legend:
[1] = test system: Rattus norvegicus; test: Biodistribution in Sprague-Dawley rat lungs(2) 2 minutes after intravenous administration, [99mTc]/[125I] IAP ratio); format: ADME, organism-based, Lung; conditions: in vivo
Procedure, shortened: (§1)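 99mTc complex and [125I]iodoantipyrine were co-injected iv into rats. Rats were killed by cardiectomy at 2 or 15 min, and organs were excised, weighed and gamma-counted in two channels with spillover correction. The ratio is 99mTc percent dose divided by 125I percent dose in the same organ, averaged over three rats. Radiochemical purity of the complexes was >95% by reversed-phase HPLC.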

[2] = test system: Rattus norvegicus; test: Biodistribution in Sprague-Dawley rat liver 15 minutes after intravenous administration, [99mTc]/[125I] IAP ratio); format: ADME, organism-based; conditions: in vivo, 0.25 h; procedure, shortened: as §1
[3] = species: Homo sapiens; test: The human serum protein binding activity was determined; format: functional
Procedure, shortened: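 Equilibrium dialysis: 0.4 mL pooled human serum against 0.4 mL 0.15 M phosphate buffer pH 7.4 containing 99mTc complex (~0.025 μCi), rotated 18 h at 37 °C. Both sides weighed and counted; percent free = buffer/serum radioactivity concentration ratio × 100. Membrane counted afterwards to check membrane binding.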

[4] = test system: Rattus norvegicus; test: Biodistribution in Sprague-Dawley rat small intestine 2 minutes after intravenous administration, [99mTc]/[125I] IAP ratio); format: ADME, organism-based; conditions: in vivo; procedure, shortened: as §1
[5] = test system: Rattus norvegicus; test: Biodistribution in Sprague-Dawley rat liver 2 minutes after intravenous administration, [99mTc]/[125I] IAP ratio); format: ADME, organism-based; conditions: in vivo; procedure, shortened: as §1
[6] = test system: Rattus norvegicus; test: Biodistribution in Sprague-Dawley rat muscle 15 minutes after intravenous administration, [99mTc]/[125I] IAP ratio); format: ADME, organism-based, Muscle tissue; conditions: in vivo, 0.25 h; procedure, shortened: as §1
[7] = test system: Rattus norvegicus; test: Biodistribution in Sprague-Dawley rat skin 15 minutes after intravenous administration, [99mTc]/[125I] IAP ratio); format: ADME, organism-based, Zone of skin; conditions: in vivo, 0.25 h; procedure, shortened: as §1
[8] = test system: Rattus norvegicus; test: Biodistribution in Sprague-Dawley rat blood 2 minutes after intravenous administration, [99mTc]/[125I] IAP ratio); format: ADME, organism-based; conditions: in vivo; procedure, shortened: as §1
[9] = test system: Rattus norvegicus; test: Biodistribution in Sprague-Dawley rat brain 15 minutes after intravenous administration, [99mTc]/[125I] IAP ratio); format: ADME, organism-based; conditions: in vivo, 0.25 h; procedure, shortened: as §1
[10] = test system: Rattus norvegicus; test: Biodistribution in Sprague-Dawley rat heart 2 minutes after intravenous administration, [99mTc]/[125I] IAP ratio); format: ADME, organism-based; conditions: in vivo; procedure, shortened: as §1
[11] = test system: Rattus norvegicus; test: Biodistribution in Sprague-Dawley rat blood 15 minutes after intravenous administration, [99mTc]/[125I] IAP ratio); format: ADME, organism-based; conditions: in vivo, 0.25 h; procedure, shortened: as §1
[12] = test system: Rattus norvegicus; test: Biodistribution in Sprague-Dawley rat stomach 2 minutes after intravenous administration, [99mTc]/[125I] IAP ratio); format: ADME, organism-based; conditions: in vivo; procedure, shortened: as §1
[13] = test system: Rattus norvegicus; test: Biodistribution in Sprague-Dawley rat thyroid 15 minutes after intravenous administration, [99mTc]/[125I] IAP ratio); format: ADME, organism-based, Thyroid gland; conditions: in vivo, 0.25 h; procedure, shortened: as §1
[14] = test system: Rattus norvegicus; test: Biodistribution in Sprague-Dawley rat skin 2 minutes after intravenous administration, [99mTc]/[125I] IAP ratio); format: ADME, organism-based, Zone of skin; conditions: in vivo; procedure, shortened: as §1
[15] = test system: Rattus norvegicus; test: Biodistribution in Sprague-Dawley rat lungs(2) 15 minutes after intravenous administration, [99mTc]/[125I] IAP ratio); format: ADME, organism-based, Lung; conditions: in vivo, 0.25 h; procedure, shortened: as §1
[16] = test system: Rattus norvegicus; test: Biodistribution in Sprague-Dawley rat spleen 2 minutes after intravenous administration, [99mTc]/[125I] IAP ratio); format: ADME, organism-based; conditions: in vivo; procedure, shortened: as §1
[17] = test system: Rattus norvegicus; test: Biodistribution in Sprague-Dawley rat spleen 15 minutes after intravenous administration, [99mTc]/[125I] IAP ratio); format: ADME, organism-based; conditions: in vivo, 0.25 h; procedure, shortened: as §1
[18] = test system: Rattus norvegicus; test: Biodistribution in Sprague-Dawley rat thyroid 2 minutes after intravenous administration, [99mTc]/[125I] IAP ratio); format: ADME, organism-based, Thyroid gland; conditions: in vivo; procedure, shortened: as §1
[19] = Partition coefficient was determined at pH 7.0.; format: ADME; conditions: octanol/water
Procedure, shortened: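 99mTc-labelled BAT complex shaken with 3 g each of 1-octanol and 0.1 M phosphate buffer (pH 7.0), vortexed 3 min at room temperature, centrifuged 5 min. Two 0.5 g samples per layer counted in a well counter; PC = cpm/g octanol over cpm/g buffer. Octanol layer repartitioned until values were consistent; usually repeated three times.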

[20] = test system: Rattus norvegicus; test: Biodistribution in Sprague-Dawley rat muscle 2 minutes after intravenous administration, [99mTc]/[125I] IAP ratio); format: ADME, organism-based, Muscle tissue; conditions: in vivo; procedure, shortened: as §1
[21] = test system: Rattus norvegicus; test: Biodistribution in Sprague-Dawley rat kidneys(2) 2 minutes after intravenous administration, [99mTc]/[125I] IAP ratio); format: ADME, organism-based, Kidney; conditions: in vivo; procedure, shortened: as §1
[22] = test system: Rattus norvegicus; test: Biodistribution in Sprague-Dawley rat small intestine 15 minutes after intravenous administration, [99mTc]/[125I] IAP ratio); format: ADME, organism-based; conditions: in vivo, 0.25 h; procedure, shortened: as §1
[23] = test system: Rattus norvegicus; test: Biodistribution in Sprague-Dawley rat kidneys(2) 15 minutes after intravenous administration, [99mTc]/[125I] IAP ratio); format: ADME, organism-based, Kidney; conditions: in vivo, 0.25 h; procedure, shortened: as §1
[24] = test system: Rattus norvegicus; test: Biodistribution in Sprague-Dawley rat stomach 15 minutes after intravenous administration, [99mTc]/[125I] IAP ratio); format: ADME, organism-based; conditions: in vivo, 0.25 h; procedure, shortened: as §1
[25] = test system: Rattus norvegicus; test: Biodistribution in Sprague-Dawley rat brain 2 minutes after intravenous administration, [99mTc]/[125I] IAP ratio); format: ADME, organism-based; conditions: in vivo; procedure, shortened: as §1
[26] = test system: Rattus norvegicus; test: Biodistribution in Sprague-Dawley rat heart 15 minutes after intravenous administration, [99mTc]/[125I] IAP ratio); format: ADME, organism-based; conditions: in vivo, 0.25 h; procedure, shortened: as §1
[27] = test system: Rattus norvegicus; test: Compound was evaluated for the biodistribution in Sprague-Dawley rats in muscle 15 minutes after intravenous administration, [99mTc]/[125I] IAP ratio); format: ADME, organism-based, Muscle tissue; conditions: in vivo, 0.25 h; procedure, shortened: as §1

Structure (SMILES)	Dose [1]	Dose [2]	Free [3]	Dose [4]	Dose [5]	Dose [7]	Dose [8]	Dose [9]	Dose [10]	Dose [11]	Dose [12]	Dose [13]	Dose [14]	Dose [15]	Dose [16]	Dose [17]	Dose [18]	Partition coefficient [19]	Dose [20]	Dose [21]	further results
COc1ccccc1C(CNCC(C)(C)S)NCC(C)(C)S (configuration not stated)	5.49%	17.4%	23.4%	4.47%	11.9%	11.8%	7.81%	0.297%	4.46%	2.56%	1.07%	0.063%	5.21%	0.877%	0.149%	0.197%	0.292%	260	7.09%	3.23%	Dose [6]: 15.1%; Dose [22]: 12.5%; Dose [23]: 1.1%; Dose [24]: 3.16%; Dose [25]: 2.3%; Dose [26]: 0.395%
CC(C)(S)CNCC(CN)NCC(C)(C)S.Cl.Cl.Cl (configuration not stated)	3.08%	22.7%	46.2%	5.09%	21.7%	9.43%	13.6%	0.288%	1.08%	8.07%	2.23%	0.045%	8.84%	1.57%	0.274%	0.206%	0.124%	46.8	9.19%	3.57%	Dose [27]: 18.5%; Dose [22]: 11.8%; Dose [23]: 2.47%; Dose [24]: 5.24%; Dose [25]: 1.28%; Dose [26]: 0.375%
